In ChEMBL document CHEMBL5331127, “Discovery of ARD-2051 as a Potent and Orally Efficacious Proteolysis Targeting Chimera (PROTAC) Degrader of Androgen Receptor for the Treatment of Advanced Prostate Cancer” (J Med Chem, 2023):
pIC50: −log10 of the molar value. Active and inactive are the calls of the source. The rule behind the calls is not given here.

How the values were obtained:
[1] = Drug concentration in ICR mouse plasma at 10 mg/kg, po measured after 1 hr; type: ADME, organism-based
In short: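 Mice given a single 10 mg/kg dose by oral gavage, 3 mice per time point. Plasma drug levels measured at 1, 3, 6 and 24 h; mean ± SD reported.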

LNCaP = assay: Induction of androgen receptor degradation in human LNCaP cells at 100 nM pretreated with thalidomide for 2 hrs followed by compound addition and 3 hrs by Western blot analysis; type: functional, cell-based; details: time 5.0 hrs
In short: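 LNCaP or VCaP cells pretreated 2 h with DMSO, ARi-12 (10 μM), thalidomide (10 μM), MG-132 (3 μM) or MLN4924 (0.5 μM), then given degrader at 100 nM for 3 h. AR measured by Western blot with GAPDH as loading control.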

[2] = Downregulation of KLK3 gene expression in human LNCaP cells at 0.3 nM incubated for 24 hrs by qRT-PCR analysis; type: functional
In short: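 LNCaP cells (RPMI 1640) or VCaP cells (DMEM Glutamax), both with 10% FBS, treated for 24 h. KLK3 mRNA measured by qRT-PCR and calculated by the comparative CT method against GAPDH and vehicle.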

[3] = Metabolic stability in monkey liver microsomes assessed as half life at 1 uM measured upto 45 mins in presence of NADPH by LC-MS/MS analysis; type: ADME, Macaca mulatta, Microsome; details: rhesus monkey, 0.75 h
In short: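 Pooled liver microsomes from each species: 1 μM compound with 0.5 mg/mL microsomes and 1.7 mM NADPH in 0.1 M K-phosphate, pH 7.4, 5 mM MgCl2, 37 °C. Sampled at 0, 5, 10, 15, 30 and 45 min with cold ACN quench. No-NADPH incubation as negative control; ketanserin as positive control. LC-MS/MS; half-life from ln(remaining) versus time.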

[4] = Metabolic stability in mouse hepatocytes assessed as half life at 1 uM measured upto 120 mins in presence of NADPH by LC-MS/MS analysis; type: ADME, cell-based, Hepatocyte; details: 2 h
[5] = Metabolic stability in human hepatocytes assessed as half life at 1 uM measured upto 120 mins in presence of NADPH by LC-MS/MS analysis; type: ADME, cell-based, Hepatocyte; details: 2 h
[6] = Metabolic stability in rat plasma assessed as half life at 1 uM measured upto 120 mins by LC-MS/MS analysis; type: ADME, cell-free; details: 2 h
In short: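 Compound at 1 μM final in pre-warmed plasma of each species, 37 °C for up to 2 h. ACN/IS quench at 0, 5, 15, 30, 60 and 120 min; LC/MS. Procaine as reference (benfluorex for rat). t1/2 = 0.693/slope of ln(fraction remaining) versus time.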

[7] = Plasma protein binding in rat at 1 uM after 5 hrs by equilibrium dialysis based LC-MS/MS analysis; type: ADME, cell-free
In short: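 Equilibrium dialysis of pooled plasma of each species spiked at 1 μM against 0.1 M sodium phosphate, pH 7.4. 5 h at 37 °C with shaking at 60 rpm. Both sides matrix-matched, ACN/IS quench, LC/MS. % bound = 100 − (buffer/plasma peak-area ratio × 100); recovery also calculated. Warfarin as reference.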

Cytochrome P450 1A2 = biological target: T1, Cytochrome P450 1A2 (Homo sapiens, UniProt P05177); assay: Inhibition of CYP1A2 in human liver microsomes preincubated for 5 mins followed by NADPH addition and measured after 10 mins by LC/MS analysis; type: ADME, Microsome
T1 sequence (P05177 whole entry): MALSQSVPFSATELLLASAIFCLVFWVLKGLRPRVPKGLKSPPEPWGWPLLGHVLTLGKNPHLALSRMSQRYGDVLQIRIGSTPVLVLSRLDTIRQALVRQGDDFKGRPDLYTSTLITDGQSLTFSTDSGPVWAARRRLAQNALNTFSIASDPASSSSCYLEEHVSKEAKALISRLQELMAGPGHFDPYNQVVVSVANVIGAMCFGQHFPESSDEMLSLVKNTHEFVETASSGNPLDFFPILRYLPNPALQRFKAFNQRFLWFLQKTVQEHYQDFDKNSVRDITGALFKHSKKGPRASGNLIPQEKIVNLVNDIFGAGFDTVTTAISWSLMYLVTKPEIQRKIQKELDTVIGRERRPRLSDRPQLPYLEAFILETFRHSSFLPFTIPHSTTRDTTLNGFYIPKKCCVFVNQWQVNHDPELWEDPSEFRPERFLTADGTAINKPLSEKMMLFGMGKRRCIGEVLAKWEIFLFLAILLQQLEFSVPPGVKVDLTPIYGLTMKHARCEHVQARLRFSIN
In short: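 Human liver microsomes (0.2 mg/mL stock) in 0.1 M potassium phosphate pH 7.4, prewarmed 5 min at 37 °C with test compound. Phenacetin as substrate; reaction started with NADPH (8 mM stock) and run 10 min, in duplicate. α-Naphthoflavone as reference inhibitor; LC/MS read-out.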

[8] = Half life in Sprague-Dawley rat at 1 mg/kg, iv measured upto 24 hrs by LC-MS/MS analysis; type: ADME, organism-based; details: in vivo
In short: (§1)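 Male ICR mice (2 mg/kg), male SD rats (1 mg/kg) or male Beagle dogs (1 mg/kg) given a single intravenous dose in 10% PEG400 + 90% PBS adjusted to pH 8.0 with NaOH.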

[9] = Clearance in ICR mouse at 2 mg/kg, iv measured upto 24 hrs by LC-MS/MS analysis; type: ADME, organism-based; details: in vivo; in short: as §1
[10] = Half life in Sprague-Dawley rat at 10 mg/kg, po measured up to 24 hrs by LC-MS/MS analysis; type: ADME, organism-based; details: in vivo
In short: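 Male SD rats given a single oral dose of 10 mg/kg in 5% DMSO + 10% Solutol + 85% saline.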

[11] = Drug concentration in CB17 SCID mouse plasma xenografted with human VCaP cells at 12.5 mg/kg, po measured after 24 hrs by LC-MS/MS analysis; type: ADME, organism-based
In short: (§2)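 SCID mice bearing one VCaP tumour each given a single oral 12.5 mg/kg dose in 100% PEG200. Plasma and tumour tissue collected at 6 and 24 h, 3 mice per time point. Values are mean ± SD.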

[12] = Drug concentration in CB17 SCID mouse tumor xenografted with human VCaP cells at 12.5 mg/kg, po measured after 24 hrs by LC-MS/MS analysis; type: ADME, organism-based, Neoplasm; details: read-out: Ct; in short: as §2

Which concentration at 1 h [1] does the source give for `C[C@H]1CC2(CCN(c3ccc(C(=O)N4CCN(C5CN(c6ccc7c(c6)C(=O)N(C6CCC(=O)NC6=O)C7=O)C5)CC4)cc3)CC2)CN1c1ccc(C#N)c(Cl)c1` (some centres undefined) here?
Its concentration at 1 h is 495 ng/mL.

What about the Activity (LNCaP) of the same compound?
The Activity was “inactive”.

And the Activity [2]?
The Activity was 53%.

And the t1/2 [3]?
Its t1/2 is > 1 h.

What about the t1/2 [4] of the same compound?
The t1/2 was > 2 h.

What about the t1/2 [5] of the same compound?
Its t1/2 is > 2 h.

What about the t1/2 [6] of the same compound?
The t1/2 was > 2 h.

And the PPB [7]?
The PPB was 99.1%.

What about the pIC50 (Cytochrome P450 1A2) of the same compound?
Its pIC50 is < 5.00.

And the t1/2 [8]?
The t1/2 was 2.1 h.

And the clearance [9]?
The clearance was 3.7 mL/min/kg.

And the t1/2 [10]?
The t1/2 was 3.9 h.

What about the concentration at 24 h [11] of the same compound?
Its concentration at 24 h is 742 ng/mL.

What about the concentration at 24 h [12] of the same compound?
The concentration at 24 h was 183 ng/mL.
